Bioassay records as filed in PubChem.
CFTR F508del cor: correctors of CFTR F508del function in bronchial epithelial cells; CFBE cells, YFP halide quenching; stimulated with forskolin plus potentiator P3; % fluorescence drop versus neutral controls; activity (quench increase), % at 7.58 µM; actives 0.36% (n = 350,000);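 active = mean added fluorescence quench of at least 8% versus neutral control, with both replicates also reaching 8%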;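 note: cells transiently co-express mutant CFTR-F508del with the halide-sensitive YFP; corrector assay measuring rescue of mutant channel to the surface after 24 h compound exposure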
MC4R ag barr: human MC4R agonism via beta-arrestin; P32245; U2OS MC4R beta-arrestin complementation, luminescence; percent of melanotan II response, DMSO zero; activation, % at 8.9 µM; actives 0.98% (n = 360,000); AID 540308;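 active = activation above a per-plate cutoff, the mean activation of sample wells on that plate plus 3 SD, cut at about 8% in these data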
SMARCA2 act: activators of SMARCA2 function. MG213 cells, MMTV-luciferase reporter, dexamethasone, overnight. activation, % at 9.1 µM. actives 1% (n = 370,000); in the data active = activation above about 7.8%;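 note: 0% = vehicle wells and 100% = reference activator wells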
MC4R antag cAMP: antagonists of human melanocortin 4 receptor (MC4R) | P32245 | MC4R-expressing cells, MTII-stimulated cAMP, LANCE TR-FRET | inhibition, % at 6.5 µM | actives 0.48% (n = 360,000) | AID 540295;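 active = inhibition above its plate's cutoff, the mean of tested wells on that plate plus 3 SD, cut at about 29% in these data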;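 note: 0% = Melanotan II alone and 100% = Melanotan II plus saturating MCL0020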
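system = U2OS cells with stable human MC4R expression | also added = Melanotan II challenge after compound preincubation | dosing = one concentration, 6.5 µM nominal | incubation = compound 30 min, challenge 1 h, detection 1 h | measured by = TR-FRET with Eu-cAMP and labeled anti-cAMP, 671 nm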
MC4R barr conf: human MC4R beta-arrestin agonism confirmation. U2OS MC4R beta-arrestin recruitment, luminescence; scaled DMSO 0%, Melanotan II 100%. shares compounds with MC4R ag barr. activation, % at 8.9 µM. actives 31% (n = 2,400). AID 602192;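 active = mean activation across replicates above the hit cutoff set in the earlier primary screen, cut at about 8% in these data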
MOR DOR agonist: counter-screen for MC4R agonists: agonists of mu-delta opioid heterodimer. activation, % at 9.2 µM. shares compounds with MC4R ag barr. U2OS PathHunter beta-arrestin, beta-gal luminescence; percent of deltorphin B response, DMSO zero. actives 5.8% (n = 2,400);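 active = mean activation across replicates exceeds the hit threshold derived in the earlier primary screen, cut at about 18% in these data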;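 note: 100% = deltorphin B at 0.9 µM final and 0% = DMSO alone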
Target sequence (P35372 whole entry, looked up): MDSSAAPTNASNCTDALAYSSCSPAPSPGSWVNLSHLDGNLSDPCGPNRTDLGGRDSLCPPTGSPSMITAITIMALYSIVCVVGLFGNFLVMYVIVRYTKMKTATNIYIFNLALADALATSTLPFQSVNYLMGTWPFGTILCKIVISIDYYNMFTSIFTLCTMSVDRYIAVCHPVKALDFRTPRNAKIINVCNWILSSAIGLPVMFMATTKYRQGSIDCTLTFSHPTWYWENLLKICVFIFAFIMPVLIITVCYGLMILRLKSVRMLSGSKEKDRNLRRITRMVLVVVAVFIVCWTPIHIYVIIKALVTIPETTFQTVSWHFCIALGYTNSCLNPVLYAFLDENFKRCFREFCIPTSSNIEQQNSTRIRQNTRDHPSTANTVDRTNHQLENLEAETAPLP
Target sequence (P41143 whole entry, looked up): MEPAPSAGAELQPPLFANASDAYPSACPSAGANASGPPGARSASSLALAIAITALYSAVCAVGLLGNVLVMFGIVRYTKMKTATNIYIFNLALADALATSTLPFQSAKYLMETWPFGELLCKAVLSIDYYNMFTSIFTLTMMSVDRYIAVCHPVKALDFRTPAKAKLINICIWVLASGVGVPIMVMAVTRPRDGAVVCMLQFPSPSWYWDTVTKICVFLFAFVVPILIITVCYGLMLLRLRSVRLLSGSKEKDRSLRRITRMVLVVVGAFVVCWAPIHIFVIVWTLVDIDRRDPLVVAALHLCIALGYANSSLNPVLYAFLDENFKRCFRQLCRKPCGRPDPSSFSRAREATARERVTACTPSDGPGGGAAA
An asterisk follows results filed as active; . = no result given; ! = a repeat was not active. The list is not random: actives were taken first. Their share in the collection is about 2.1%.

SMILES | CFTR F508del cor | MC4R ag barr | SMARCA2 act | MC4R antag cAMP | MC4R barr conf | MOR DOR agonist
O=C(Nc1ccc(Nc2ccccc2)cc1)c1cc([N+](=O)[O-])ccc1Cl | -2 | -1 | 1 | 0 | . | .
CC(=O)Nc1cc(-c2ccsc2)cn2c(-c3ccc(F)cc3)cnc12 | -2 | 18* | -8 | -4 | 13* | 4
CCn1c(CCNC(=O)c2ccc(Cl)c(Cl)c2)nnc1SCCOc1ccc(OC)cc1 | . | 11* | -3 | 12 | 4 | 6
O=S(=O)(c1cccnc1)N1CCn2cccc2C1c1ccccc1F (configuration not stated) | -1 | -3 | -2 | 7 | . | .
C[C@H](CO)N1C[C@H](C)[C@@H](CN(C)C(=O)CN(C)C)Oc2cc(-c3ccncc3)ccc2S1(=O)=O | 1 | . | . | . | . | .
C[C@H]1CN([C@@H](C)CO)C(=O)Cc2cc(NS(=O)(=O)c3ccc(Cl)cc3)ccc2O[C@H]1CN(C)C(=O)Nc1ccc2c(c1)OCO2 | -1 | . | . | . | . | .
CCOc1ccccc1CNC(=O)c1ccccc1NC(=O)C1=CSCCO1 | 0 | -2 | -1 | -5 | . | .
O=C(/C=C/c1ccc(Br)cc1)N1CCN(c2cccc(C(F)(F)F)c2)CC1 | . | 14* | -4 | 11 | -3 | 5
CNC(=O)/C(C#N)=C/c1ccc(-c2ccc(Cl)cc2)o1 | 2 | 14* | 2 | 5 | 41* | 13
c1ccc(-c2csc3ncnc(NCc4ccccn4)c23)cc1 | 0 | 11* | -5 | -14 | 4 | 3
COc1cc2c(cc1OC)C(c1ccc(-c3ccc(Cl)cc3Cl)o1)=NCC2 | . | 12* | -6 | -10 | 7 | 4
Cc1ccc(C(=O)Nc2cccc(C(F)(F)F)c2)cc1NC(=O)c1nccnc1N | -7 | 17* | 5 | -18 | 8 | 44*!
O=[N+]([O-])c1ccc(-c2ccc(/C=N/c3c(-c4ccco4)nc4ccccn34)o2)cc1 | . | 13* | -3 | 4 | 9.2* | 9
Cc1ccc(-c2csc(N(C)C(=O)c3c(C)nn(-c4ccccc4)c3Cl)n2)cc1 | -3 | 16* | 0 | 1 | 8 | 3
CCC(=O)Nc1ccc2c(c1)C(=O)N(C)[C@H]1CC[C@@H](CC(=O)NCc3ccccc3)O[C@@H]1CO2 | 1 | . | . | . | . | .
C[C@@H]1CN([C@H](C)CO)C(=O)Cc2cc(NS(=O)(=O)c3ccc(F)cc3)ccc2O[C@H]1CN(C)Cc1ccc2c(c1)OCO2 | -1 | . | . | . | . | .
COCC#Cc1cnc2c(c1)C(=O)N([C@@H](C)CO)C[C@H](C)[C@H](CN(C)C(=O)C1CCCCC1)O2 | 2 | . | . | . | . | .
COc1cc2nc(SCc3ccc(C(F)(F)F)cc3)n(Cc3cccs3)c(=N)c2cc1OC | . | 14* | -1 | 13 | 6 | 4
COc1cc(-c2cnc3c(NC=O)cc(-c4ccccc4Cl)cn23)cc(OC)c1OC | 4 | 7 | 4 | -56 | . | .
COc1ccccc1-c1cc(NC=O)c2ncc(-c3cccc(C(F)(F)F)c3)n2c1 | 1 | 25* | 1 | -1 | 23* | 2
CC(=O)NCCN=C(C)c1sc2ccccc2c1O | . | -2 | 3 | -6 | . | .
O=C(COC(=O)/C=C/c1cccc(Cl)c1)NC(=O)NCc1ccccc1 | -1 | 11* | 1 | 1 | 3 | 5
COc1ccc(CC(=O)Nc2ccc(-c3noc(-c4ccccc4OC)n3)cc2)cc1 | . | 16* | -4 | 0 | 24* | 14
O=C(CCN1C(=O)/C(=C/c2ccc(Cl)cc2)SC1=S)Nc1cccnc1 | 0 | -3 | -3 | -1 | . | .
O=C(c1ccc(F)cc1)C(CN1CCOCC1)c1ccccc1 (configuration not stated) | -1 | -1 | -8 | 19 | . | .
SMILES | CFTR F508del cor | MC4R ag barr | SMARCA2 act | MC4R antag cAMP | MC4R barr conf | MOR DOR agonist
O=C(Cn1cc(S(=O)(=O)Cc2ccccc2)c2ccccc21)Nc1ccccc1 | . | 9.7* | . | -6 | -4 | 4
COc1ccc(S(=O)(=O)N(C)C[C@@H]2Oc3ncc(-c4cccc(OC)c4)cc3C(=O)N([C@H](C)CO)C[C@@H]2C)cc1 | 2 | . | . | . | . | .
C[C@@H]1CN([C@@H](C)CO)C(=O)Cc2cc(NS(=O)(=O)c3ccccc3)ccc2O[C@H]1CN(C)S(=O)(=O)c1cn(C)cn1 | -2 | . | . | . | . | .
Brc1cc2c(cc1-c1nc3ccccc3s1)OCO2 | 0 | 15* | -1 | 8 | 1 | 4
Cc1c(Cc2ccccc2)sc(NC(=O)Cc2ccccc2)c1C(N)=O | . | 11* | -4 | 6 | 4 | 5
COc1cc(C(=O)OCC(=O)NC(=O)NCc2ccccc2)ccc1OC(F)F | -6 | 9.7* | 6 | -3 | 3 | 8
COc1cccc(-c2cnc3c(NC(C)=O)cc(-c4ccc(C(=O)N5CCOCC5)cc4)cn23)c1 | 0 | 15* | 2 | 19 | 20* | 3
CCn1nc(C(=O)Nc2nc3ccccc3[nH]2)c2ccccc2c1=O | . | 0 | 0 | 12 | . | .
O=C(Nc1ccc(C(=O)OC[C@@H]2CCCN3CCCC[C@H]23)cc1)c1cccc(Br)c1 | 0 | 12* | 0 | 6 | 8 | 8
COc1ccc(NC(=O)COC(=O)c2cc(C)oc2C)c([N+](=O)[O-])c1 | 2 | 23* | 1 | 8 | 3 | 11
COc1ccc(C(=O)OCc2cc3cccc(C)c3[nH]c2=O)cc1 | . | 15* | 0 | 5 | 2 | 14
CC(=O)Nc1cccc(NC(=O)c2cc3ccccc3o2)c1 | . | 1 | 3 | 9 | . | .
Cc1cc(C(=O)OCC(=O)NC(C)c2ccccc2)c(C)o1 (configuration not stated) | 0 | -2 | -2 | 3 | . | .
O=C(Cc1ccccc1)Nc1ccc2c(c1)CCC2 | -3 | 1 | 0 | -3 | . | .
CCOC(=O)c1[nH]c(C)c(C(=O)OCC)c1C | 1 | 1 | 2 | -22 | . | .
CN(C)c1ccccc1-c1cc(NC=O)c2ncc(-c3cccc(C(F)(F)F)c3)n2c1 | -2 | 27* | 7 | -6 | 27* | 5
O=Cc1ccc(OCc2ccccn2)cc1 | . | 0 | 1 | 0 | . | .
CCn1c2ccccc2c2cc(NC(=O)COC(=O)c3ccccc3F)ccc21 | 4 | 9.8* | 1 | 12 | 3 | 4
NC(Cc1ccc(C(F)(F)F)cc1)c1csc(Nc2ccccn2)n1 (configuration not stated) | 2 | 7 | -6 | 0 | . | .
COCC(=O)N1CC2(CCN(S(C)(=O)=O)CC2)c2c(n(C)c3cc(OC)ccc23)[C@H]1CO | 0 | . | . | . | . | .
CCOC(=O)C(=CNc1cc(C)nn1-c1ccc(C)cc1)C(=O)OCC | . | 3 | 1 | -6 | . | .
